Screens: PubChem BioAssay, several laboratories
Sampled rows, rich in hits. Any-hit rate of the full collection: about 9.2%.
ERa SRC1 pot = enhancers of ERα–SRC-1 coactivator binding, primary screen, biochemical, TR-FRET, ERα LBD, low estradiol; coactivator binding (% of control), % at 25.6 µM; AID 639, 2007; TR-FRET ERalpha-LBD/SRC-Cy5 coactivator binding, 2 h; 100 = basal binding, no effect; Estrogen receptor (Homo sapiens), P03372; 86,000 tested, 1.3% active; in the data active = activity above about 200%;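 also: binding measured in presence of low estradiol as agonist stimulus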
Fibroblast inh = antiproliferative effect on LL 47 fibroblasts – human, LL 47 cells, CellTiter-Glo luminescence, primary screen; LL 47 human lung fibroblast viability, ATP luminescence; stronger effect = lower value; viability, % at 10 µM; 85,000 tested, 1.1% active; AID 719, 2007;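 active = viability at or below 50% in the single dose screen; inactive = viability above 50%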;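 also: compound exposure lasted 72 h before the ATP readout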
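test system = LL 47 human lung fibroblasts | amount = 1,150 fibroblasts seeded per well | medium = 15% FBS in IMEM | times = overnight cell rest, 72 h compound treatment at 37 °C | measured by = CellTiter-Glo luminescence measuring cellular ATP | read-out = viability percentage against median untreated-cell control | benchmarks = cell-only wells, no compound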
HUVEC inhibit = inhibitors of HUVEC proliferation, primary screen, cell-based, 384-well; CellTiter-Glo luminescence, 72 h; stronger effect = lower value; viability, % at 10 µM (by protocol); 86,000 tested, 1.1% active; AID 648, 2007;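 active = viability at or below 30%; inactive = viability above 30%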
ERa SRC1 inh = ERα–SRC-1 coactivator interaction inhibitors, primary screen, biochemical, TR-FRET, ERα LBD, estradiol-bound; Estrogen receptor (Homo sapiens), P03372; inhibition, % at 25.6 µM; AID 629, 2007; 86,000 tested, 1.7% active; TR-FRET ER-alpha LBD / SRC-1 peptide; in the data active = inhibition above about 50%
H69AR inhibit = proliferation blockers of H69AR lung cancer cells, primary screen, cell-based, human, 86K library; H69AR lung tumor viability, ATP luminescence, 72 h; stronger effect = lower value; viability, % at 10 µM; 85,000 tested, 6% active; AID 598, 2007;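 active = viability at or below 40%; inactive = viability above 40%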;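 also: multidrug resistant small cell line overexpressing MRP-1 efflux transporter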
ERb coact inh = inhibitors of ERβ-SRC1 coactivator interaction, primary screen, biochemical, TR-FRET, ERβ LBD, SRC-1 peptide; TR-FRET ER-beta LBD / SRC1-Cy5 peptide binding; receptor agonist-loaded with 1 µM estradiol; AID 633, 2007; Estrogen receptor beta (Homo sapiens), Q92731; 86,000 tested, 1.3% active; inhibition, % at 25.6 µM;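 active = compounds whose percent inhibition of the receptor-coactivator binding signal exceeds about 50% in the single-dose screen, limit read from the data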
Target sequence (Q92731 whole entry, looked up, the tested form may be a part): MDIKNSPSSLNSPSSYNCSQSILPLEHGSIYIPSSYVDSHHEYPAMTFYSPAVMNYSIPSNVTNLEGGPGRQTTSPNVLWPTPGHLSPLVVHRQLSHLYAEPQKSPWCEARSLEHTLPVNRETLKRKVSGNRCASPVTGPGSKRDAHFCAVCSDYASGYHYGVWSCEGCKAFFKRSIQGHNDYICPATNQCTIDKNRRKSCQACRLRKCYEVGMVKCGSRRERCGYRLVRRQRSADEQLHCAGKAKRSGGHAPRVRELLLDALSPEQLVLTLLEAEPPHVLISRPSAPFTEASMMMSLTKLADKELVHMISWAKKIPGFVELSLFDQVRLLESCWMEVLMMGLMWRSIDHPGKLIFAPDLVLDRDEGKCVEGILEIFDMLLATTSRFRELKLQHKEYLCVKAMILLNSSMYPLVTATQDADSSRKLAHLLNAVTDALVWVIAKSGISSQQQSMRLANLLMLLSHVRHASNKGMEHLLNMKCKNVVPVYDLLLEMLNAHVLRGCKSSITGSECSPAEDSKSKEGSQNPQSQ
Numbers stand for hits; - = inactive; [ ] = another dose, or the depositor's remark.

SMILES | ERa SRC1 pot | Fibroblast inh | HUVEC inhibit | ERa SRC1 inh | H69AR inhibit | ERb coact inh
Cc1cccc(NC(=O)C2CCN(c3nc(C)cc(C)n3)CC2)c1 | - | - | - | - | - | 55[fluorescence artefact?]
CCCCCNc1nc(N2CCCC2)c2c(c1C#N)CCN(C)C2 | - | 39 | 4.9 | - | 2.1 | -
CCOC(=O)C(Cc1ccccc1)NC(=O)Cn1nnc(-c2ccc(SC)cc2)n1 (configuration not stated) | - | - | - | - | - | -
COc1ccccc1/C=c1\sc2nc(-c3cccs3)nn2c1=O | - | - | - | - | - | -
COC(=O)c1cc(=O)n(Cc2ccc3c(c2)OCO3)c(=Nc2ccc(F)c(Cl)c2)s1 | - | - | - | - | 32.6 | -
O=C(Nc1ccc2oc(-c3ccccc3F)nc2c1)c1cncc(Br)c1 | - | - | - | 54 | - | -
COc1cc(C)c(N)cc1C(C)C | - | - | - | - | - | -
Cc1ccc(-n2c(=O)[nH]cc(C(=O)Nc3ccc4c(c3)OCO4)c2=O)cc1C | - | - | - | - | - | -
O=C(OCC(=O)N(C1CCCCC1)C1CCCCC1)c1cnccn1 | - | - | - | - | 1.2 | -
Cc1cc(C)cc(N2CCCC2=O)c1 | - | - | - | - | - | -
COc1ccc(N=CC2=C(Nc3ccc(OC)cc3)c3c(C)nn(-c4ccccn4)c3CC2)cc1 | - | - | 3.0 | - | 39.0 | -
N#C/C(=N\Nc1ccc(Cl)cc1)C(=N)N1CCCCC1 | - | - | - | - | - | -
CCOC(=O)c1c(C)[nH]c(C(=O)OCC(=O)NC2CCS(=O)(=O)C2)c1C (configuration not stated) | - | - | - | - | - | -
CC(C)Cc1nc2oc3c(Cl)ncnc3c2c2c1CCC2 | - | 44.6 | 3.3 | - | - | -
O=C1CC(N2CCN(c3nc4ccccc4s3)CC2)C(=O)N1c1ccc(F)cc1 (configuration not stated) | - | - | - | - | - | -
Cc1cc(N2CCCCC2)nc(NCc2ccccc2)n1 | - | - | - | - | 16 | -
O=C(CSc1nnc(-c2cccs2)n1Cc1ccccc1)NCc1ccc2c(c1)OCO2 | - | - | - | - | - | -
CCOc1cc(/C=N/NC(=O)Cn2nc([N+](=O)[O-])cc2C)cc(Br)c1OCc1ccccc1F | - | - | 29.7 | - | 8.3 | -
CCC(O)CNc1nc(-n2nc(C)cc2C)nc2sc3c(c12)CCCC3 (configuration not stated) | 203 | - | - | - | 8.4 | -
COC(=O)Nc1sccc1C(=O)Nc1sccc1C(=O)OC | 201 | - | - | - | - | -
c1ccc(-c2nc(N3CCOCC3)c3ccccc3n2)nc1 | - | - | - | - | 26 | -
Cc1cc(NC(=O)c2cccc(C(=O)Nc3cc(C)on3)n2)no1 | 291.9 | - | - | - | - | -
CCN(CC)S(=O)(=O)c1ccc2[nH]cc(C(=O)NCCC3=CCCCC3)c(=O)c2c1 | - | - | - | - | 8.5 | -
C=CCNC(=O)CCCCC(=O)NCC=C | - | - | - | - | 32 | -
NC(=O)C1(N2CCCCC2)CCN(C2CC(=O)NC2=O)CC1 (configuration not stated) | - | - | - | - | - | -
c1cncc(-c2nc(-c3ccc4c(c3)OCO4)cs2)c1 | - | - | - | - | - | -
c1ccc(Cc2cc(-c3ccccc3)on2)cc1 | - | - | - | - | - | -
CC(NC(=O)CN1C(=O)NC(Cc2ccccc2)(Cc2ccccc2)C1=O)C12CC3CC(CC(C3)C1)C2 (configuration not stated) | - | - | - | - | 6.3 | -
Cc1oc2c(C)c(O)ccc2c(=O)c1-c1cnn(-c2ccccc2)c1 | - | - | - | 70[fluorescence artefact?] | - | 60[fluorescence artefact?]
O=C(CCCc1nc(-c2ccc(Cl)cc2)no1)N1CCOCC1 | - | - | - | - | - | -
